# Assay results of several laboratories.
# Protocols differ between the studies behind these lines.
# Observed: enzyme activity
# Action: inhibitor
# PARP10: Protein mono-ADP-ribosyltransferase PARP10 (PARP10, Homo sapiens, UniProt Q53GL7)
# HDAC1: Histone deacetylase 1 (HDAC1, Homo sapiens, UniProt Q13547)
Compound,target,technique,IC50 [nM]
Nc1cnccc1Nc1ccc(Cl)c(Cl)c1,"Uracil-DNA glycosylase (UNG, Homo sapiens, UniProt P13051)",,> 100000
CCCCCn1nnc2c3ccccc3c(=O)[nH]c21,PARP10,,182
Cc1ccc(S(=O)(=O)[N](Nc2ccc([N+](=O)[O-])cc2[N+](=O)[O-])[Sn]([Cl])[Cl])cc1,"Polyunsaturated fatty acid 5-lipoxygenase (ALOX5, Homo sapiens, UniProt P09917)",,1520
Nc1ccccc1NC(=O)c1ccc(Cn2cnc3c(Nc4ccc(Cl)cc4)ncnc32)cc1,HDAC1,fluorescence,14.1
Cc1ccc(Cn2nnc3c4ccccc4c(=O)[nH]c32)cc1,PARP10,,204
COc1ccc(N(Cc2csc(-c3ccccc3)n2)C(=O)CCCCCC(=O)NO)cc1,HDAC1,,1.1
O=C1CC[C@H](N2Cc3cc(N4CCN(CC5CCN(c6ccc([C@@H]7c8ccc(O)cc8CC[C@@H]7c7ccccc7)cc6)CC5)CC4)ccc3C2=O)C(=O)N1,"ATP-dependent translocase ABCB1 (ABCB1, Homo sapiens, UniProt P08183)",,900
COc1ccc(N(Cc2csc(-c3ccc(C)cc3)n2)C(=O)CCCCCC(=O)NO)cc1,HDAC1,,0.8
O=c1cc(-c2ccccc2)oc2cc(O)c(O)c(O)c12,"Seed linoleate 13S-lipoxygenase-1 (Glycine max, UniProt P08170)",,6360
COc1ccc(N(Cc2csc(-c3ccccc3Cl)n2)C(=O)CCCCCC(=O)NO)cc1,HDAC1,,2.1
O=c1[nH]c2c(nnn2C2CCCCC2)c2ccccc12,PARP10,,> 10000
COc1ccc(N(Cc2nc(-c3ccc(C)cc3)cs2)C(=O)CCCCCC(=O)NO)cc1,HDAC1,,2.6
Nc1nc2c(ncn2[C@H]2CC[C@@H](COP(=O)(O)OP(=O)(O)OP(=O)(O)O)O2)c(=O)[nH]1,"TERT (Tribolium castaneum, UniProt Q0QHL8)",fluorescence,550
COc1cccc(Cn2nnc3c4ccc(F)cc4c(=O)[nH]c32)c1,PARP10,,1660
COc1ccc(N(Cc2nc(-c3ccc(Br)cc3)cs2)C(=O)CCCCCC(=O)NO)cc1,HDAC1,,3.6
O=C(NO)c1ccc(Cn2cnc3c(Nc4cccc([N+](=O)[O-])c4)ncnc32)cc1,"Histone deacetylase 8 (HDAC8, Homo sapiens, UniProt Q9BY41)",,118
COc1ccc(N(Cc2nc(-c3ccc(F)cc3)cs2)C(=O)CCCCCC(=O)NO)cc1,HDAC1,,0.9
Cc1ccccc1Cn1nnc2c3ccc(F)cc3c(=O)[nH]c21,PARP10,,> 10000
COc1ccc(Nc2ncnc3c2ncn3Cc2ccc(C(=O)NO)cc2)cc1,HDAC1,fluorescence,260
COc1ccc(N(Cc2nc(-c3ccccc3)cs2)C(=O)CCCCCC(=O)NO)cc1,HDAC1,,1.6
c1ccc2c(-c3cnn4cc(-c5ccc(N6CCNCC6)cc5)cnc34)ccnc2c1,"TGF-beta receptor type-2 (TGFBR2, Homo sapiens, UniProt P37173)",,89.7
COc1ccc(N(Cc2nc(-c3ccc(Cl)cc3)cs2)C(=O)CCCCCC(=O)NO)cc1,HDAC1,,1.7
O=c1[nH]c2c(nnn2-c2ccc(Br)cc2)c2ccccc12,PARP10,,> 10000
O=C(NO)c1ccc(Cn2cnc3c(Nc4ccc(F)c(Cl)c4)ncnc32)cc1,HDAC1,fluorescence,341
CCCCn1c(=O)c2cc(F)ccc2c2nnn(Cc3ccc(C)cc3)c21,PARP10,,> 10000
O=C(CCCCc1ccc(CO)cc1)C(F)(F)C(F)(F)F,"Cytosolic phospholipase A2 (PLA2G4A, Homo sapiens, UniProt P47712)",,121000
